# Measurements taken from ChEMBL document CHEMBL4316593 (Eur J Med Chem, 2019).
# Active and inactive are the calls of the source. No cut-off for these calls is given here.
# What was measured:
# U-87 MG [1] = assay: Cytotoxicity against human U87 cells assessed as reduction in cell proliferation by phase contrast microscopic analysis; format: functional, cell-based; details: U-87MG ATCC
# U-87 MG [2] = assay: Cell cycle arrest in human U87 cells assessed as accumulation at S-phase at cytotoxic IC50 measured after 48 hrs by propidium iodide staining based fluorescence cell imaging analysis (reference value: 19.2%); format: functional, U-87MG ATCC
# Summary of the method: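 Cell cycle by PI staining. Cells seeded at 1×10^6 and grown overnight at 37°C, 5% CO₂, then exposed for 48hrs at their IC₅₀ concentration, with DMSO and cisplatin controls. Cells were trypsinized, washed in cold PBS and fixed in 70% ethanol at 4°C for 30 min. They were stained with PI in Triton X-100/RNase for 15 min at 37°C and imaged by fluorescence microscopy. Reported as mean ± S.E.M of triplicates.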
# U-87 MG [3] = assay: Cell cycle arrest in human U87 cells assessed as change in MYC gene expression at cytotoxic IC50 measured after 48 hrs […] relative to control; format: functional, U-87MG ATCC
# Summary of the method: (§1)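 U87 expression profiling. Cells incubated 48hrs at 37°C, 5% CO₂ with the IC₅₀ concentration, alongside a cisplatin and an untreated control, in triplicate. RNA was isolated by one common protocol and profiled. DEGs were called with DESeq2 (q < 0.05, fold change > 1.5) and expressed as fold change versus untreated.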
# U-87 MG [4] = assay: Cell cycle arrest in human U87 cells assessed as change in ESPL1 gene expression at cytotoxic IC50 measured after 48 hrs […] relative to control; format: functional, U-87MG ATCC; summary of the method: as §1
# U-87 MG [5] = assay: Cell cycle arrest in human U87 cells assessed as change in CDC6 gene expression at cytotoxic IC50 measured after 48 hrs […] relative to control; format: functional, U-87MG ATCC; summary of the method: as §1
# U-87 MG [6] = assay: Induction of DNA damage in human U87 cells assessed as change in CDK1 gene expression at cytotoxic IC50 measured after 48 hrs […] relative to control; format: functional, U-87MG ATCC; summary of the method: as §1
# U-87 MG [7] = assay: Induction of DNA damage in human U87 cells assessed as change in PEA15 gene expression at cytotoxic IC50 measured after 48 hrs […] relative to control; format: functional, U-87MG ATCC; summary of the method: as §1
# U-87 MG [8] = assay: Induction of apoptosis in human U87 cells assessed as apoptotic cells at cytotoxic IC50 measured after 48 hrs by Annexin V-FITC/propidium iodide staining based flow cytometry (reference value: 22.4%); format: functional, U-87MG ATCC
# U-87 MG [9] = assay: Induction of apoptosis in human U87 cells assessed as change in JUN gene expression at cytotoxic IC50 measured after 48 hrs […] relative to control; format: functional, U-87MG ATCC
# Summary of the method: (§2)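 U87 cells grown in MEM with 10% FBS at 37°C, 5% CO2. Cells exposed to IC50 of test compound for 48 hrs, alongside untreated and cisplatin controls, each condition in triplicate. RNA isolated and profiled; differential expression called with DESeq2 (q-value < 0.05, fold change > 1.5), fold change versus untreated.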
# U-87 MG [10] = assay: Induction of apoptosis in human U87 cells assessed as change in FAS gene expression at cytotoxic IC50 measured after 48 hrs […] relative to control; format: functional, U-87MG ATCC; summary of the method: as §2
# U-87 MG [11] = assay: Induction of apoptosis in human U87 cells assessed as change in CAPN2 gene expression at cytotoxic IC50 measured after 48 hrs […] relative to control; format: functional, U-87MG ATCC; summary of the method: as §2
# U-87 MG [12] = assay: Induction of apoptosis in human U87 cells assessed as change in CTSV gene expression at cytotoxic IC50 measured after 48 hrs […] relative to control; format: functional, U-87MG ATCC; summary of the method: as §2
# U-87 MG [13] = assay: Induction of apoptosis in human U87 cells assessed as change in MAPK8 gene expression at cytotoxic IC50 measured after 48 hrs […] relative to control; format: functional, U-87MG ATCC; summary of the method: as §2
# U-87 MG [14] = assay: Induction of apoptosis in human U87 cells assessed as change in TNFRSF10C gene expression at cytotoxic IC50 measured after 48 hrs […] relative to control; format: functional, U-87MG ATCC; summary of the method: as §2
# [15] = Inhibition of RTK/PI3K/AKT/mTOR signaling in human U87 cells assessed as down regulation of CHST3 gene expression at cytotoxic IC50 measured after 48 hrs relative to control; format: cell-based; details: U-87MG ATCC; summary of the method: as §2
# [16] = Inhibition of RTK/PI3K/AKT/mTOR signaling in human U87 cells assessed as down regulation of DAGLB gene expression at cytotoxic IC50 measured after 48 hrs relative to control; format: cell-based; details: U-87MG ATCC; summary of the method: as §2
# [17] = Inhibition of RTK/PI3K/AKT/mTOR signaling in human U87 cells assessed as down regulation of SORT1 gene expression at cytotoxic IC50 measured after 48 hrs relative to control; format: cell-based; details: U-87MG ATCC
# Summary of the method: (§3)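 Cells were exposed for 48hrs at 37°C in humidified 5% CO₂ to the compound at its previously determined IC₅₀, with Cisplatin at its IC₅₀ and an untreated negative control alongside. Each condition was run in triplicate. RNA was isolated from all samples by the same protocol. Genes were called differentially expressed by DESeq2 at q-value < 0.05 and fold change > 1.5.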
# [18] = Inhibition of RTK/PI3K/AKT/mTOR signaling in human U87 cells assessed as down regulation of CDK5RAP2 gene expression at cytotoxic IC50 measured after 48 hrs relative to control; format: cell-based; details: U-87MG ATCC; summary of the method: as §2
# [19] = Inhibition of RTK/PI3K/AKT/mTOR signaling in human U87 cells assessed as down regulation of NFIL3 gene expression at cytotoxic IC50 measured after 48 hrs relative to control; format: cell-based; details: U-87MG ATCC; summary of the method: as §3
# [20] = Inhibition of RTK/PI3K/AKT/mTOR signaling in human U87 cells assessed as up regulation of KLF7 gene expression at cytotoxic IC50 measured after 48 hrs relative to control; format: cell-based; details: U-87MG ATCC; summary of the method: as §3
# [21] = Inhibition of RTK/PI3K/AKT/mTOR signaling in human U87 cells assessed as up regulation of COX19, cytochrome c oxidase assembly factor gene expression at cytotoxic IC50 measured after 48 hrs relative to control; format: cell-based; details: U-87MG ATCC; summary of the method: as §3
# [22] = Inhibition of RTK/PI3K/AKT/mTOR signaling in human U87 cells assessed as up regulation of regulator of chromosome condensation 2 gene expression at cytotoxic IC50 measured after 48 hrs relative to control; format: cell-based; details: U-87MG ATCC
# [23] = Inhibition of RTK/PI3K/AKT/mTOR signaling in human U87 cells assessed as up regulation of EPS8 like 2 gene expression at cytotoxic IC50 measured after 48 hrs relative to control; format: cell-based; details: U-87MG ATCC; summary of the method: as §3
# [24] = Inhibition of RTK/PI3K/AKT/mTOR signaling in human U87 cells assessed as up regulation of fibroblast growth factor 19 gene expression at cytotoxic IC50 measured after 48 hrs relative to control; format: cell-based
# [25] = Inhibition of RTK/PI3K/AKT/mTOR signaling in human U87 cells assessed as up regulation of AHNAK2 gene expression at cytotoxic IC50 measured after 48 hrs relative to control; format: cell-based; details: U-87MG ATCC; summary of the method: as §3
# [26] = Inhibition of RTK/PI3K/AKT/mTOR signaling in human U87 cells assessed as up regulation of MYC gene expression at cytotoxic IC50 measured after 48 hrs relative to control; format: cell-based; details: U-87MG ATCC; summary of the method: as §3
# [27] = Inhibition of RTK/PI3K/AKT/mTOR signaling in human U87 cells assessed as up regulation of NARS gene expression at cytotoxic IC50 measured after 48 hrs relative to control; format: cell-based; details: U-87MG ATCC; summary of the method: as §3
# [28] = Inhibition of RTK/PI3K/AKT/mTOR signaling in human U87 cells assessed as up regulation of IER3 gene expression at cytotoxic IC50 measured after 48 hrs relative to control; format: cell-based; details: U-87MG ATCC; summary of the method: as §3
smiles,measurement,setting,value
CC(=O)C(=NNc1ccccc1C#N)C(C)=O,Activity,U-87 MG [1],Active
same,Activity,U-87 MG [2],2.8%
same,fold change (FC),U-87 MG [3],-1.478
same,fold change (FC),U-87 MG [4],2.307
same,fold change (FC),U-87 MG [5],1.009
same,fold change (FC),U-87 MG [6],1.569
same,fold change (FC),U-87 MG [7],-1.195
same,Activity,U-87 MG [8],68.7%
same,log2FC,U-87 MG [9],-3.064
same,log2FC,U-87 MG [10],3.514
same,log2FC,U-87 MG [11],-1.189
same,log2FC,U-87 MG [12],1.986
same,log2FC,U-87 MG [13],-1.076
same,log2FC,U-87 MG [14],3.078
same,log2FC,[15],-1.06
same,log2FC,[16],-0.876
same,log2FC,[17],-0.801
same,log2FC,[18],-0.519
same,log2FC,[19],-0.44
same,log2FC,[20],1.91
same,log2FC,[21],1.33
same,log2FC,[22],1.06
same,log2FC,[23],0.818
same,log2FC,[24],0.722
same,log2FC,[25],0.621
same,log2FC,[26],0.54
same,log2FC,[27],0.53
same,log2FC,[28],0.384
